This note sets out measurements from ChEMBL document CHEMBL4513216, “Probing the Open Global Health Chemical Diversity Library for Multistage-Active Starting Points for Next-Generation Antimalarials” (ACS Infect Dis, 2020).

The series in a line: Toxicity liver stage against HepG2, at 10uM. In kind it is cell-based. Also on record: test concentration 10 uM, cell line HepG2-A16-CD81EGFP. The conditions noted are these: human, HepG2-A16-CD81EGFP cells; read-out: INHIBITION
In a few lines: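 Uninfected HepG2-A16-CD81EGFP cells, 3 × 10^3 per well, 1536-well, plated on prespotted compound at 10 μM final, parasite-free screening media added to match infected plates; puromycin 10 μM positive, DMSO 0.5% negative; run in parallel with 48 h PbLuc assay at 37 °C, 5% CO2; viability by CellTiter-Glo luminescence, normalized to controls.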
In the case of `CC(O)CN1CCC(CNCc2c[nH]nc2C(C)(C)C)CC1` (stereo not given), the cytotoxicity at 10 µM was -8.55%.
Under `Cc1nn(C)c(C)c1C1CCCN1Cc1nc(-c2ccccn2)no1` (stereo not given) stands -5.29%; under `CN1CCN(c2ccc(NS(=O)(=O)c3ccc(Cl)s3)cc2C(=O)O)CC1`, -1.08%.
Under `Cn1cc(CC(=O)N2CCCC(c3ccn[nH]3)C2)cn1` (stereo not given) stands -4.89%; under `Cc1cc(C(=O)N2CCCCC2)ccc1NS(C)(=O)=O`, -1.4%.
As for `Cc1nn(C)cc1CN(C)C(=O)c1cnccn1`, the cytotoxicity at 10 µM is -5.2%.
The value for `CCN(CC)S(=O)(=O)N1C[C@H]2CC[C@@H](C1)N(Cc1cscn1)C2=O` was -21.1%; that for `COCCC(=O)N1C[C@@H](c2ccccc2F)[C@@]2(CCCC(=O)N2)C1` was 0.55%; that for `CC(C)NC(=O)C1CN(C(=O)COc2ccccc2)CC12CCOCC2` (stereo not given) was -78.3%.
For the compound `Cc1cccc(CN2C[C@@H]3CN(C(=O)[C@H]4CCCO4)C[C@@H]3C2=O)c1`, the cytotoxicity at 10 µM was determined as 9.95%.
For `Cc1nc(-c2ccco2)ccc1C(=O)N1CCCC1Cn1cccn1` (stereo not given), the cytotoxicity at 10 µM was 5.61%.
The value for `O=C(NCC(O)c1cccc(F)c1)c1cccnc1O` (stereo not given) was -1.68%.
As for `O=C1NCCCc2[nH]c(Cc3ccc(F)cc3)nc21`, the cytotoxicity at 10 µM is -20.9%.
Under `COc1ccc(Cl)cc1CS(=O)(=O)Cc1cc(C)on1` stands 6.06%; under `Cc1nn(C)cc1-c1ccnc(N2CCN(c3ccccc3)C(=O)C2)n1`, -7.57%.
As for `COc1c(C)cnc(CN2CCn3c(nnc3C(C)C)C2)c1C`, the cytotoxicity at 10 µM came out at 5.56%.
Turning to `O=S(=O)(C1CC1)N1CCc2c(CN3CCOCC3)cncc2C1`, the cytotoxicity at 10 µM is -0.514%.
The value for `COc1ccc(S(=O)(=O)N2CC(CC(=O)O)c3ccccc32)cc1` (stereo not given) was 6.04%.
As to `CC(C(=O)N1CCC(Cc2ccc(F)cc2)CC1)n1ccnc1` (stereo not given), the cytotoxicity at 10 µM is 4.57%.
With `COC(=O)c1ccc(C(=O)NCC2(O)CCOCC2)cc1`, the cytotoxicity at 10 µM was -5.08%.
As to `NCC1Cc2cc(F)cc(-c3cnccn3)c2O1` (stereo not given), the cytotoxicity at 10 µM is -9.78%.
For `Cc1cccc(-n2cnnc2CCCN2CCOCC2)c1`, the cytotoxicity at 10 µM was -2.42%.
The value for `O=C(c1ccn(COc2ccc(F)cc2)n1)N1CCCC1` was 6.25%; that for `Cc1cnc(NCC(C)(C)N2CCN(C)CC2)nc1` was -4.52%.
As for `CCN(CC)Cc1ccc(C(=O)N2CCCC2Cn2cccn2)o1` (stereo not given), the cytotoxicity at 10 µM was -10.5%.
Under `Cc1ccc(N2CC3(COCCN(Cc4ccncc4)C3)OCC2=O)s1` (stereo not given) stands 8.59%; under `COCCN1C(=O)CCC12CCN(C(=O)CC1CC1)CC2`, 3.73%.
On to `Cc1cc(C)n(C2CCCN(C(=O)Cc3cccc(F)c3)C2)n1` (stereo not given), for which the cytotoxicity at 10 µM was -8.09%.
As for `NC(=O)C1CCN(C(=O)c2cccc(OCc3cscn3)c2)CC1`, the cytotoxicity at 10 µM is -15.5%.
As to `CN(Cc1noc2c1CCCC2)C(=O)Cn1cnc2ccccc2c1=O`, the cytotoxicity at 10 µM was -52.4%.
For `COC(=O)[C@H](C)NC(=O)c1nc(C2CC2)n(-c2ccccc2Cl)n1`, the cytotoxicity at 10 µM was -1.76%.
With `Cc1cccc(-c2nc(N)nc3c2CN(C(=O)c2cc(C)n[nH]2)C3C)c1` (stereo not given), the cytotoxicity at 10 µM was determined as 4.58%.
Take `COCCN1CCn2cc(CN(C)Cc3ccco3)nc2C1`: the cytotoxicity at 10 µM was -74.9%.
The value for `CO[C@H]1CCN(C(=O)Cc2ccsc2)[C@@H]2CN(CC3CC3)C[C@H]12` was 6.35%.
The value for `CCCn1nccc1-c1cc(C2CCN(S(C)(=O)=O)CC2)nc(C)n1` was -10.7%; that for `COc1ccc(-c2noc(-c3ccc(N4CCC[C@H]4CO)nc3)n2)cc1` was 11.1%; that for `Cc1ccccc1N1CCN(C(=O)CSc2ccncc2)CC1=O` was 6.71%.
Under `CCC/C=C/c1ccc(CN2CCCC2)cn1` stands -16.1%.
Consider `CCNS(=O)(=O)c1ccc(C)c(C(=O)N(C)Cc2ccccc2C)c1`, for which the cytotoxicity at 10 µM worked out at 0.997%.
The value for `CS(=O)(=O)NCc1noc2c1CN(C(=O)C1CCC1)CC2` was -105%.
With `CCNC(=O)NC(C)(C)C(=O)NCCc1csc2ccccc12`, the cytotoxicity at 10 µM was -15.5%.
Turning to `Cc1cn[nH]c1C1CCCN1Cc1ccc(F)c(F)c1` (stereo not given), the cytotoxicity at 10 µM came out at 4.14%.
Turning to `O=C(CN1CCCC1c1nc2cc(F)ccc2[nH]1)NCc1ccccn1` (stereo not given), the cytotoxicity at 10 µM was -0.748%.
Turning to `CNC(=O)CCN1CCN(C(C)c2ccc(Cl)cc2)CC1` (stereo not given), the cytotoxicity at 10 µM was -0.82%.
Under `Cc1ccc(-c2nc(CNC(C)CCO)[nH]c2-c2ccccn2)cc1` (stereo not given) stands -6.78%; under `CCC(Nc1cccc(OC)c1)C(=O)NCc1ccc2[nH]c(=O)[nH]c2c1` (stereo not given), 1.67%.
`COCCCn1ccc(NS(=O)(=O)c2cc(C)c(F)cc2F)n1`: the cytotoxicity at 10 µM was determined as 20.1%.
As to `Cc1cccc(CN2C[C@@H]3CN(C(=O)NC(C)C)C[C@@H]3C2=O)n1`, the cytotoxicity at 10 µM was 2.91%.
As for `C[C@H]1C[C@@H]2CCN(CC3CCOCC3)C[C@H]2O1`, the cytotoxicity at 10 µM came out at 10.3%.
Under `CN1CC(C(=O)Nc2ccc(OCC(F)(F)C(F)F)nc2)CC1=O` (stereo not given) stands -8.64%.
The value for `CCc1cc(CN(C)Cc2nc(-c3sccc3C)oc2C)on1` was -3.81%.
The value for `Cc1noc(C)c1CNC(=O)N1CCC(CO)CC1` was -8.08%; that for `COC(=O)c1cc(OCC2CCC2)cc(C(=O)NC2CCC(O)CC2)c1` (stereo not given) was -14.2%; that for `CC(=O)N1CCCC(c2nc(N(C)C)ncc2-c2cccc(F)c2)C1` (stereo not given) was -34.8%.
With `c1ccc(-n2cc(CNC3CCc4ncnn4C3)cn2)cc1` (stereo not given), the cytotoxicity at 10 µM was -26.6%.
The value for `CCc1nccn1CCNC1CCN(c2nc3ccc(Cl)cc3s2)CC1` was 28.8%; that for `COc1cc(C2(C(=O)NCC(=O)NC3CC3)CC2)ccc1C` was -17.4%.
Take `Cc1ncsc1C(=O)NCCOc1ncc(Cl)cc1Cl`: the cytotoxicity at 10 µM was 7.67%.
Under `COCCN1CCCC(c2ncc(C(=O)N3CCOCC3)c(C)n2)C1` (stereo not given) stands 0.893%; under `NC(=O)c1ccc(OCC(=O)NS(=O)(=O)c2ccc3c(c2)CCC3)cc1`, -8.89%.
Turning to `O=C(O)c1ccc(CN2CCC(c3ccnc4ccnn34)CC2)cc1`, the cytotoxicity at 10 µM was -29.9%.
The value for `Cc1ccc(CN2C[C@@H](OCc3ccccn3)[C@H]3COC[C@H]32)o1` was -114%; that for `CC(C)C(=O)Nc1ccc(Oc2ccc3c(c2)OCO3)nc1` was -12.4%; that for `COc1cccc(CCC2CCCN(C(=O)c3ccccn3)C2)c1` (stereo not given) was -0.237%.
For `CC(C)NC(=O)[C@H]1C[C@H]2OCC[C@H]2N(Cc2ccc3ccccc3n2)C1`, the cytotoxicity at 10 µM was -56.3%.
Under `Cc1nn(C)cc1CN1CCC(c2ncc(Cl)cc2S(C)(=O)=O)CC1` stands -0.1%; under `CC(NC(=O)N(C)Cc1ccsc1)c1ccc2c(c1)NC(=O)CO2` (stereo not given), -7.77%; under `CC(=O)N[C@H]1CCO[C@@H](c2cccc(NC(=O)C(C)(C)C)c2)C1`, 6.17%.
With `CS(=O)(=O)NC1CCN(C(=O)NCCNc2ccccn2)CC1`, the cytotoxicity at 10 µM is -0.685%.
Under `Cn1cnc2c1C(COCC1CCOCC1)CN(C(=O)c1ccoc1)C2` (stereo not given) stands -7.8%.
The value for `CCc1ncc(C(=O)NCCNc2ccncc2)s1` was -9.7%.
Under `CCC1=NC(SCC(=O)c2ccc(OC)cc2)c2cc(CC)sc2N1` (stereo not given) stands 9.4%.
Regarding `Cn1cc(C2COC3(CCN(C(=O)c4cnccn4)CC3)C2)cn1` (stereo not given), the cytotoxicity at 10 µM is -68.5%.
The value for `O=C(NCCNc1cnccn1)N1CCN(c2nccs2)CC1` was -0.84%; that for `COCCN1CCCc2sc(C(=O)NCC3CCCO3)nc21` (stereo not given) was 5.96%.
Consider `Cn1c(=O)ccn(CC(=O)Nc2cccnc2)c1=O`, for which the cytotoxicity at 10 µM is -1.58%.
Under `CCC(=O)N1CCN(c2ncnc3c(C)nn(C)c23)CC1` stands -1.43%; under `CCNC(=O)N1CC(c2nc(Cc3ccccc3)no2)C1`, -2.98%.
On to `Cc1c(C(=O)O)cnn1-c1ccc(-c2nc(C3CC3)no2)cn1`, for which the cytotoxicity at 10 µM was determined as 0.88%.
Turning to `Cc1ncsc1CN1CC[C@H]2C[C@H](c3ccncn3)O[C@@H]2C1`, the cytotoxicity at 10 µM was 4.87%.
Under `O=C1CCC2(CCN(CCSc3ccccc3)CC2)CN1CCCO` stands 2.09%.
Turning to `CN1CCOC(C(=O)Nc2nc(-c3ccc4c(c3)CCC4)n[nH]2)C1` (stereo not given), the cytotoxicity at 10 µM is -7.53%.
For the compound `CN(C)C(=O)CN1CCCC(CCCc2ccccn2)(C(N)=O)C1` (stereo not given), the cytotoxicity at 10 µM is -23.2%.
Consider `CN(C)c1ncncc1NC(=O)Cc1c[nH]c2ccc(F)cc12`, for which the cytotoxicity at 10 µM was -9.74%.
Under `Oc1ccc([C@H]2Oc3cc(O)cc(O)c3C[C@@H]2O)cc1` stands 4.94%; under `Cc1cc(C(=O)N(C)C)nc(C2(C)CCCN2c2ccnc(C)n2)n1` (stereo not given), -7.49%.
As for `Cc1ccc(F)c2c1CCCN2Cc1cc(=O)n(C)c(=O)n1C`, the cytotoxicity at 10 µM stood at 13.6%.
As for `CN1CCN(C2CCN(CCOc3ccc(C#N)cc3)CC2)C1=O`, the cytotoxicity at 10 µM was -1.03%.
`O=S(=O)(Cc1ccccc1)NCc1ccnc(O)c1`: the cytotoxicity at 10 µM is -1.2%.
Under `Cc1csc(CN(C)S(=O)(=O)c2ccc(C)c(N(C)C)c2)n1` stands 13.7%.
The value for `CC(C)NC[C@H]1COCc2nc3cccnc3n21` was -5.38%; that for `CS(=O)(=O)N1CCN2C(=O)N(C3CCOCC3)C[C@H]2C1` was 5.76%; that for `COC(=O)CCC(=O)N1CCc2nc(C(=O)N3CCOCC3)sc2CC1` was 15.3%.
As for `COCCN1C(=O)C[C@H]2[C@H]1CCN2Cc1ccc(OC)cc1`, the cytotoxicity at 10 µM stood at 1.47%.
Under `CC(=O)N1CCC(c2ncc(C(=O)Nc3ccc(F)cc3)c(C)n2)CC1` stands 7.29%.
